Screens as filed in PubChem BioAssay.
Most compounds without a hit are left out; they make up all but 3.1% or so of the library.
IMP-1 inh-1 = IMP-1 metallo-beta-lactamase inhibitors, primary screen, biochemical, epi-absorbance readout, Pseudomonas aeruginosa enzyme; metallo-beta-lactamase IMP-1 (Pseudomonas aeruginosa); purified IMP-1, nitrocefin hydrolysis, epi-absorbance fluorescence; 290,000 compounds, 0.45% hits; inhibition, % at 5.6 µM;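 active = inhibition above the mean plus 3 SD of all compounds in the same screening run, cut at about 4.5% in these data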;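 also: 0% = IMP-1 with DMSO and 100% = DMSO wells lacking enzyme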
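System – purified recombinant IMP-1 beta-lactamase · Input – IMP-1 dispensed at 0.2 nM · Timing – 15 min preincubation plus 25 min reaction at 25 °C · Signal – Epi-absorbance fluorescence, 480 nm excitation, 530 nm emission · Measure – percent IMP-1 inhibition derived from blank-referenced optical density · Controls – Enzyme-plus-DMSO low control, enzyme-free DMSO high control · Replication – singlicate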
VIM-2 inh = VIM-2 metallo-beta-lactamase inhibitors, primary screen, biochemical, epi-absorbance readout, Pseudomonas aeruginosa enzyme. purified VIM-2, nitrocefin hydrolysis, epi-absorbance fluorescence. inhibition, % at 5.6 µM. 290,000 compounds, 0.89% hits;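 active = inhibition above the mean of all tested compounds plus 3 SD, cutoff set per screening run, cut at about 7.5% in these data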;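 also: red hydrolysis product quenches plate fluorescence so inhibitors raise well fluorescence; 0% = enzyme with DMSO and 100% = DMSO without enzyme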
HCV core dimer = inhibitors of HCV core protein dimerization, primary screen, biochemical, TR-FRET, high-throughput; TR-FRET GST/Flag-core106 dimerization, 1536-well; inhibition, % at 5 µM; 300,000 compounds, 0.33% hits;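 active = inhibition above the mean of all tested compounds plus 3 SD, set per screening campaign, cut at about 45% in these data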
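System: GST/Flag-tagged HCV core106 proteins. Incubation: compound-protein-antibody incubation 4 h at 22.5 °C. Technique: HTRF with 340 nm excitation, 617/671 nm emission. Medium: KF-containing HEPES buffer, pH 7.45, DTT, CHAPS, BSA. Read-out: inhibition (%) from 671 over 617 nm ratio. Also added: Eu(K)-anti-GST 90 ng/mL plus XL665-anti-Flag 1 µg/mL.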
SUMO HTRF inh = inhibitors of in vitro SUMOylation cascade, primary screen, biochemical, HTRF, uHTS. SUMO-conjugating enzyme UBC9 (Homo sapiens), P63279. HTRF SUMOylation assay, SAE1/SAE2 + UBC9. inhibition, % at 35 µM. 290,000 compounds, 0.36% hits. AID 2006, 2009; in the data active = inhibition above about 50%, passing the limit was not always enough
Target sequence (P63279 whole entry, looked up): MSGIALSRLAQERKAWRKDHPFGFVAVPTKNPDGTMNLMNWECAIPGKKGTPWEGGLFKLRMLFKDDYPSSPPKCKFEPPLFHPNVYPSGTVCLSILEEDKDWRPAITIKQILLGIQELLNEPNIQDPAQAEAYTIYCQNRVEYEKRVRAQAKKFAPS
PHOSPHO1 block = PubChem AID 1565. 290,000 compounds, 1.1% hits. Phosphoethanolamine/phosphocholine phosphatase (Homo sapiens), Q8TCT1. inhibition, % at 13.3 µM. recombinant PHOSPHO1, absorbance phosphatase assay; in the data active = inhibition above about 60%
Target sequence (Q8TCT1 whole entry, looked up): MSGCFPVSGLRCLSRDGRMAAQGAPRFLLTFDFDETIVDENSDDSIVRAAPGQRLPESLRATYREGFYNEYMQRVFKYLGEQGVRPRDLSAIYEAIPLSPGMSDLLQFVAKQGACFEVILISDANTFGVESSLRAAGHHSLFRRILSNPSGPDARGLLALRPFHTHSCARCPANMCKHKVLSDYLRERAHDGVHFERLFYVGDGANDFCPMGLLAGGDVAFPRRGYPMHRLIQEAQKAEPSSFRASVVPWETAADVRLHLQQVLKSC
NS3 helicase inh = inhibitors of HCV NS3 helicase, primary screen, biochemical, Cy5 molecular beacon fluorescence | NS3 helicase DNA unwinding | Hepatitis C virus NS3 helicase | inhibition, % at 10.9 µM | 290,000 compounds, 0.56% hits;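 active = inhibition above the mean of all tested compounds plus 3 SD, set per campaign, cut at about 35% in these data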;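 also: 0% = DMSO wells and 100% = thioflavine S control wells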
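test system = hepatitis C virus NS3 helicase domain fragment enzyme | reagent = annealed dual-labelled DNA beacon duplex, ATP-started | times = 1 h at 25 °C | detection = Cy5 fluorescence, 0 and 60 min reads | read-out basis = percent inhibition from t60/t0 fluorescence ratio | control set = DMSO and thioflavine S | replication = one well per compound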
IMP-1 inh-2 = IMP-1 metallo-beta-lactamase inhibitors, confirmation, selectivity assay for selective VIM-2 inhibitor project, biochemical, epi-absorbance readout, triplicate; 1,300 tested, under 10 active; shares compounds with VIM-2 inh; purified IMP-1, nitrocefin hydrolysis, epi-absorbance fluorescence; inhibition, % at 5.6 µM; call rule not given here;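 also: 0% = enzyme with vehicle and 100% = vehicle without enzyme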
VIM-2 FRET ctr = VIM-2 inhibitors in FRET format, confirmation, artefact control for selective VIM-2 inhibitor project, biochemical, epi-absorbance artifact exclusion; shares compounds with VIM-2 inh; purified VIM-2, CCF2 FRET substrate hydrolysis; inhibition, % at 5.6 µM; 1,300 compounds, 23% hits; AID 1857, 2009;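 active = inhibition above the mean of all tested compounds plus 3 SD, cut at about 19% in these data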;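 also: 0% = VIM-2 plus DMSO and 100% = no enzyme wells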
TEM-1 counter = TEM-1 serine beta-lactamase inhibitors, counter-screen for VIM-2 inhibitor project, biochemical, epi-absorbance, HTS; shares compounds with VIM-2 inh; Purified TEM-1, nitrocefin hydrolysis, epi-absorbance fluorescence; inhibition, % at 5.6 µM; 1,300 compounds, 3% hits; AID 1866, 2009;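 active = inhibition above that campaign's mean inhibition plus 3 SD, cut at about 0.46% in these data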;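 also: 0% = TEM-1 with DMSO and 100% = TEM-1 with 100 µM potassium clavulanate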
Target sequence (P62593 whole entry, looked up): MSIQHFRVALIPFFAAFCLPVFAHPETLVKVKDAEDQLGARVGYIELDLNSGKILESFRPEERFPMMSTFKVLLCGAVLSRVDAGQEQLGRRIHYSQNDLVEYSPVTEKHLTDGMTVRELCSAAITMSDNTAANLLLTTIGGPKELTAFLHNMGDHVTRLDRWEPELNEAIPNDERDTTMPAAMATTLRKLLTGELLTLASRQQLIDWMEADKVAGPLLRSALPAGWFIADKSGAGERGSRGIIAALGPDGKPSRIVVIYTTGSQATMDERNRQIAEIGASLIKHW
VIM-2 confirm 2 = VIM-2 metallo-beta-lactamase inhibitors, confirmation, biochemical, epi-absorbance, hits shared with IMP-1 screen; inhibition, % at 5.6 µM; shares compounds with VIM-2 inh; 1,300 compounds, 96% hits; purified VIM-2, nitrocefin hydrolysis; AID 2187, 2009;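 active = inhibition of the VIM-2 beta-lactamase enzyme above about 11% from the earlier first-round screen, limit read from the data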;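 also: 0% = VIM-2 with DMSO and 100% = buffer wells without enzyme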
Numbers without * were called inactive; nt = not tested or not shown.

SMILES	IMP-1 inh-1	VIM-2 inh	HCV core dimer	SUMO HTRF inh	PHOSPHO1 block	NS3 helicase inh	IMP-1 inh-2	VIM-2 FRET ctr	TEM-1 counter	VIM-2 confirm 2
CCOC(=O)C1CCN(S(=O)(=O)c2ccc(Cl)s2)CC1	-3	-1	5	-2	22	0	nt	nt	nt	nt
CC1(C)Oc2ccc3ccc(=O)oc3c2/C(=C/NC2CCCCC2)C1=O	-3	-3	8	29	-2	10	nt	nt	nt	nt
CC1(C)Oc2ccc3ccc(=O)oc3c2/C(=C/O)C1=O	-2	1	5	14	-16	3	nt	nt	nt	nt
O=C1Nc2cc(C(=O)NCCCN3CCCC3)ccc2S/C1=C/c1ccccc1F	-3	33*	-18	24	22	-40	-3	54*	-7	38*
O=C(O)c1csc(-n2nc(-c3ccccc3)cc2C(F)(F)F)n1	-4	36*	6	20	50	9	-3	-1	-5	6
Cc1ccccc1OCc1nnc(SCc2nc3ccccc3c(=O)[nH]2)n1C	-2	-1	-1	4	36	11	nt	nt	nt	nt
Cc1c(OCC(=O)Nc2cccnc2)ccc2c3c(c(=O)oc12)CCC3	-2	24*	6	5	17	2	-4	-1	-16	35*
O=c1c(NCCc2ccccc2)c(-c2ccccc2)c1=O	-1	0	-4	8	18	-10	nt	nt	nt	nt
Cc1cccc(Nc2c3c(nc4ncnn24)CCC3)c1	-2	13*	-4	2	53	-3	-3	-5	-5	29*
CCOc1ccc(C(=O)Nc2cccc(C(C)=O)c2)cc1[N+](=O)[O-]	-4	-4	1	17	22	4	nt	nt	nt	nt
COc1ccc(-c2ccccc2NC(=O)C2CCCN(Cc3ccc(C)o3)C2)cc1 (stereo unspecified)	0	0	4	6	43	-2	nt	nt	nt	nt
Cc1nc(NCCCN2CCOCC2)c2oc3ccccc3c2n1	-2	29*	-3	6	-10	-4	-4	4	-9	35*
COc1cc(/C=C(/C#N)C(=O)Nc2ccccc2)ccc1OCc1ccc(C(=O)O)cc1	-2	-2	19	5	42	19	nt	nt	nt	nt
CCN(CC)CCCCNc1ncc2cc(-c3cc(OC)cc(OC)c3)c(NC(=O)NC(C)(C)C)nc2n1	-3	17*	-1	-3	31	-92	-4	5	-7	25*
Cc1onc(-c2c(F)cccc2Cl)c1C(=O)N(C)C1CCCCC1	-3	-1	-8	4	33	-9	nt	nt	nt	nt
CC(C)(C)c1cc(NC(=O)CSc2nncs2)n(-c2ccccc2)n1	-4	-4	4	-1	-3	5	nt	nt	nt	nt
CCN(CC)S(=O)(=O)c1ccc(C(=O)NCc2n[nH]c(=S)n2-c2ccc(Cl)c(Cl)c2)cc1	-3	-3	-2	11	1	1	nt	nt	nt	nt
COc1cc2[nH]c(=S)nc(NCCC(C)C)c2cc1OC	-3	-3	4	17	-103	-14	nt	nt	nt	nt
On1c(-c2ccccc2)nc2ccccc21	-1	-1	-7	16	17	-15	nt	nt	nt	nt
CCOC(=O)CCCc1c[nH]c2ccccc12	-1	4	-1	7	48	4	nt	nt	nt	nt
CN1CCN(c2ccc(NC(=O)c3ccc(-c4ccc(Br)cc4)o3)cc2)CC1	-1	24*	-10	6	1	-60	-2	-3	-8	34*
COc1ccc2c(c1)c1nnc(SCC(=O)NC3CC3)nc1n2C	-3	0	1	-19	15	-6	nt	nt	nt	nt
CN1CCc2cc3c(c4c2[C@H]1[C@H](O)c1ccccc1-4)OCO3	-2	17*	-11	55	-11	17	-3	-16	-4	24*
Cc1cc(/C([O-])=C(/C(=S)Nc2ccccc2)[n+]2ccccc2)c(C)n1-c1ccccc1	-4	-1	32	11	44	9	nt	nt	nt	nt
CCN(CC)CCNC(=O)c1cn(CC)c2cc(N3CCN(C)CC3)c(F)cc2c1=O	1	12*	-6	18	nt	1	-2	0	-3	27*
SMILES	IMP-1 inh-1	VIM-2 inh	HCV core dimer	SUMO HTRF inh	PHOSPHO1 block	NS3 helicase inh	IMP-1 inh-2	VIM-2 FRET ctr	TEM-1 counter	VIM-2 confirm 2
CC(=O)CSc1ccc(C(=O)O)cn1	-1	-1	-8	-6	4	13	nt	nt	nt	nt
CCCn1cnc2cc(NC(=O)c3cccs3)ccc21	-1	1	-12	-2	24	-1	nt	nt	nt	nt
CCc1cc(=O)oc2c3c(cc(OCC(=O)NCc4ccncc4)c12)OC(C)(C)CC3	-2	16*	-1	37	-106	-10	-2	-2	-1	27*
Cc1cccc(C)c1NC(=O)NC1(C(=O)N2CCOCC2)CCCCC1	-2	-1	0	12	-10	2	nt	nt	nt	nt
O=C(c1cccc(S(=O)(=O)Nc2ccc(Br)cc2)c1)N1CCCC1	nt	nt	2	nt	nt	nt	nt	nt	nt	nt
CCCN(C(=O)Cc1c(C(=O)O)n(C)c2ccccc12)c1cccc(C)c1	-1	2	-3	-15	nt	10	nt	nt	nt	nt
CC1(C)CC(CCC(=O)NC(=S)Nc2ccccc2Cl)C(=O)O1 (stereo unspecified)	-1	-1	-11	-2	-8	-4	nt	nt	nt	nt
CN1CCN(c2ccc(NC(=O)COc3ccccc3Cl)cc2)CC1	-3	20*	-3	21	-10	-8	-3	-1	-6	40*
CCCc1[nH]nc2c1C1(CCN(C(=O)OCc3ccccc3)CC1)C(C#N)=C(N)O2	-2	18*	1	21	16	3	-2	22*	0.5*	6
